Results: ChEMBL document CHEMBL5321266, “Discovery of a Series of Indane-Containing NBTIs with Activity against Multidrug-Resistant Gram-Negative Pathogens” (ACS Med Chem Lett, 2023)
Values after ≈ are worked out from the molar mass of the structure shown.

How the values were obtained:
[1] = biological target: Voltage-gated inwardly rectifying potassium channel KCNH2 (Homo sapiens, UniProt Q12809); assay: Inhibition of human ERG expressed in CHO cells by automated path clamp method; type: toxicity, cell-based; details: for inhibition (INH): human, cho
Chain of Voltage-gated inwardly rectifying potassium channel KCNH2 (Q12809 whole entry): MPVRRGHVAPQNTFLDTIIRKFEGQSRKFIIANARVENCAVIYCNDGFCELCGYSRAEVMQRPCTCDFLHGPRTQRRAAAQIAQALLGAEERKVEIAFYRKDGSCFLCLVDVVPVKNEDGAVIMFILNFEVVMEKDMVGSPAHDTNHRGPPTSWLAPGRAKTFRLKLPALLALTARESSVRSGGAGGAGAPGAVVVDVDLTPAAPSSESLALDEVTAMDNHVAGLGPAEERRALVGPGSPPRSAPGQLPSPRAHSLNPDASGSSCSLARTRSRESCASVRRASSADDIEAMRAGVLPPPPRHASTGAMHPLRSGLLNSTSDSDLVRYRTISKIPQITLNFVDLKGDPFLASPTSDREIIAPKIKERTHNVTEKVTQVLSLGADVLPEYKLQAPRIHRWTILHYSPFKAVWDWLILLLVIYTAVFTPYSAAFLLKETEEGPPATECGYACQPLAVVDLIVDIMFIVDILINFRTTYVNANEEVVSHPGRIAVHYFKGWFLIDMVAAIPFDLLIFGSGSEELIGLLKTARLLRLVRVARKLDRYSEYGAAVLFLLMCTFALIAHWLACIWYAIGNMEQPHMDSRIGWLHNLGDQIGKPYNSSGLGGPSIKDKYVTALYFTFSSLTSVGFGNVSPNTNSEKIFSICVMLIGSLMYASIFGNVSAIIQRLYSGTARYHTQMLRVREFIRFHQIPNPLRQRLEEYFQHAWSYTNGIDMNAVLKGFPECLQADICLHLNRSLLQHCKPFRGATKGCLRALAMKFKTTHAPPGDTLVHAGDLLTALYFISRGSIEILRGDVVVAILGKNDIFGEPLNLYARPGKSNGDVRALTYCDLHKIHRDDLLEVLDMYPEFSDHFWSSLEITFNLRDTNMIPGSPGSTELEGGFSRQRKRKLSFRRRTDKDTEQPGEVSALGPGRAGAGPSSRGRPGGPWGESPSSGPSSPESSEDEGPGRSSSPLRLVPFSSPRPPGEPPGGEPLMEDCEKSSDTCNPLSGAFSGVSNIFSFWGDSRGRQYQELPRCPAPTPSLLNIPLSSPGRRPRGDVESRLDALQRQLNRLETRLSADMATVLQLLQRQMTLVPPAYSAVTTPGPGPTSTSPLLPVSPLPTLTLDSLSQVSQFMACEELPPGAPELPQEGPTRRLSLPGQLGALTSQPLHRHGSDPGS
Outline: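 Patch-clamp electrophysiology on the hERG ion channel, recorded at 37 °C; the IC₅₀ was determined.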

[2] = tested on: Escherichia coli; assay: Antibacterial activity against Escherichia coli ATCC 25922 incubated for 20 to 24 hrs by CLSI based broth microdilution method; type: functional; details: time 20-24 hrs
[3] = tested on: Pseudomonas aeruginosa; assay: Antibacterial activity against Pseudomonas aeruginosa ATCC 27853 incubated for 20 to 24 hrs by CLSI based broth microdilution method; type: functional; details: time 20-24 hrs
[4] = tested on: Klebsiella pneumoniae; assay: Antibacterial activity against Klebsiella pneumoniae ATCC BAA-1705 incubated for 20 to 24 hrs by CLSI based broth microdilution method; type: functional; details: time 20-24 hrs
[5] = tested on: Acinetobacter baumannii; assay: Antibacterial activity against Acinetobacter baumannii ATCC 19606 incubated for 20 to 24 hrs by CLSI based broth microdilution method; type: functional; details: time 20-24 hrs
[6] = biological target: T1, DNA gyrase (Escherichia coli, UniProt P0AES4+P0AES6); assay: Inhibition of Escherichia coli DNA gyrase ATPase activity incubated for 80 mins; type: protein-complex assay
[7] = biological target: DNA topoisomerase 2-alpha (Homo sapiens, UniProt P11388); assay: Inhibition of human topoisomerase 2 alpha decatenation activity using kDNA as substrate preincubated for 5 mins followed by enzyme addition and measured after 1 hr by agarose gel electrophoresis
Chain of DNA topoisomerase 2-alpha (P11388 whole entry): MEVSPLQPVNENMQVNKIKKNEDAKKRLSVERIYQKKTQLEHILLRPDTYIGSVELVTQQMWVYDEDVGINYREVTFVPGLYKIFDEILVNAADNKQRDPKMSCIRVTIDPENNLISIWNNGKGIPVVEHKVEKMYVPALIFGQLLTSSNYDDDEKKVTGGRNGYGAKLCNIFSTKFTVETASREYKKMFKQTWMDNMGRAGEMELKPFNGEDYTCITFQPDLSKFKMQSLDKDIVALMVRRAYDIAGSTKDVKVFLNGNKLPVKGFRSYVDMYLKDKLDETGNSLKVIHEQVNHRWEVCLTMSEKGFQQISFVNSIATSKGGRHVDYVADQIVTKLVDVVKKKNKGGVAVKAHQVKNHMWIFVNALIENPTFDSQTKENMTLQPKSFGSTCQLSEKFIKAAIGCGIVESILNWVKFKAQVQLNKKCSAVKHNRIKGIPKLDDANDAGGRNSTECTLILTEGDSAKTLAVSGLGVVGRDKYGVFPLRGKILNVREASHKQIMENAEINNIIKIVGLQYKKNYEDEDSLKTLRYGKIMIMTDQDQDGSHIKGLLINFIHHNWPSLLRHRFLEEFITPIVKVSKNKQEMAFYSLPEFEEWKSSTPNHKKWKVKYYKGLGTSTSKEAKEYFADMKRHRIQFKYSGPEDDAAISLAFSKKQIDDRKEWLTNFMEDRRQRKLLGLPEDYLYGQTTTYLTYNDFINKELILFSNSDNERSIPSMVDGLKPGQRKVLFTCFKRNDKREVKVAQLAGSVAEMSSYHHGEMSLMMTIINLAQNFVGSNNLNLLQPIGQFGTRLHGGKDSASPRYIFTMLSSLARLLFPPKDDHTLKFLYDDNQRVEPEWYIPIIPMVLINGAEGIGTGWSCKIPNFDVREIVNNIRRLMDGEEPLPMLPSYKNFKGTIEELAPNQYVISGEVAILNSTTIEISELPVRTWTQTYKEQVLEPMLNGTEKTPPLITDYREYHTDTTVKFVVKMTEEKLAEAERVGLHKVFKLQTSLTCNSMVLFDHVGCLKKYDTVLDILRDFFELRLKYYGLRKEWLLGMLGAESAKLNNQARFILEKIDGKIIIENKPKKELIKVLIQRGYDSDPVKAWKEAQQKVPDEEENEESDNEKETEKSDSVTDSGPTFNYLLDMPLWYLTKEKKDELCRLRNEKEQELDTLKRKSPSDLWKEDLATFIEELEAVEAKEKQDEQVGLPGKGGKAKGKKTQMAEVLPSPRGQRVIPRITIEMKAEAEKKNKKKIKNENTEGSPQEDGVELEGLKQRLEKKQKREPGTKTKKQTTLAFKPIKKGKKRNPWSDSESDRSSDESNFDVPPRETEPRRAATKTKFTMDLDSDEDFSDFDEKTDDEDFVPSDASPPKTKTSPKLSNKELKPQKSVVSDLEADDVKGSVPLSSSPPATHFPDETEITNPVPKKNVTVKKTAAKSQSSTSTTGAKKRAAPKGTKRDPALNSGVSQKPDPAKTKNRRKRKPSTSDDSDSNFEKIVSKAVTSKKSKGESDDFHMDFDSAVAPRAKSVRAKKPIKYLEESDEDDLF

[8] = biological target: T1, DNA gyrase; assay: Inhibition of Escherichia coli DNA gyrase supercoiling activity using relaxed pBR322 DNA as substrate preincubated for 5 mins followed by enzyme addition and measured after 1 hr by agarose gel electrophoresis; type: protein-complex assay
[9] = Inhibition of Escherichia coli topoisomerase 4 decatenation activity using kDNA as substrate preincubated for 5 mins followed by enzyme addition and measured after 1 hr by agarose gel electrophoresis method

SMILES	inhibition (INH) [1]	MIC [2]	MIC [3]	MIC [4]	MIC [5]	IC50 [6]	IC50 [1]	IC50 [7]	IC50 [8]	IC50 [9]
O=C1COc2ccc(N3CC(CCNC4Cc5cccc(Cl)c5C4)OC3=O)nc2N1 (stereo not given)	Active	2 µg/mL (≈ 4.66 µM)	16 µg/mL (≈ 37.3 µM)	16 µg/mL (≈ 37.3 µM)	4 µg/mL (≈ 9.33 µM)	290 nM				
N#Cc1cccc2c1CC(CNCCC1CN(c3ccc4c(n3)NC(=O)CO4)C(=O)O1)C2 (stereo not given)		≤ 0.06 µg/mL	0.5 µg/mL (≈ 1.15 µM)	1 µg/mL (≈ 2.31 µM)	0.125 µg/mL (≈ 0.288 µM)	21 nM	900 nM	> 100000 nM	100 nM	160 nM
O=C1COc2ccc(N3CC(CCNCC4Cc5cccc(Cl)c5C4)OC3=O)nc2N1 (stereo not given)	Active	0.125 µg/mL (≈ 0.282 µM)	2 µg/mL (≈ 4.52 µM)	2 µg/mL (≈ 4.52 µM)	0.125 µg/mL (≈ 0.282 µM)	90 nM				
O=c1cc(NCC2CN(CC3Cc4ccnc(Cl)c4C3)C2)c2cc(F)ccc2o1 (stereo not given)	Active	2 µg/mL (≈ 4.83 µM)	8 µg/mL (≈ 19.3 µM)	32 µg/mL (≈ 77.3 µM)	4 µg/mL (≈ 9.66 µM)	160 nM				
O=C1COc2ccc(N3CC(CNCC4Cc5cccc(Cl)c5C4)OC3=O)nc2N1 (stereo not given)	Active	0.5 µg/mL (≈ 1.17 µM)	8 µg/mL (≈ 18.7 µM)	32 µg/mL (≈ 74.6 µM)	1 µg/mL (≈ 2.33 µM)	230 nM				
O=C1COc2ccc(N3CC(CNCCC4Cc5cccc(Cl)c5C4)OC3=O)nc2N1 (stereo not given)	Active	0.25 µg/mL (≈ 0.564 µM)	1 µg/mL (≈ 2.26 µM)	4 µg/mL (≈ 9.03 µM)	0.25 µg/mL (≈ 0.564 µM)	90 nM				
O=C1COc2ccc(N3CC(CCCNC4Cc5ccccc5C4)OC3=O)nc2N1 (stereo not given)	Active	2 µg/mL (≈ 4.9 µM)	8 µg/mL (≈ 19.6 µM)	16 µg/mL (≈ 39.2 µM)	8 µg/mL (≈ 19.6 µM)	270 nM				
N#Cc1cccc2c1CC(NCCCC1CN(c3ccc4c(n3)NC(=O)CO4)C(=O)O1)C2 (stereo not given)	Active	0.25 µg/mL (≈ 0.577 µM)	2 µg/mL (≈ 4.61 µM)	2 µg/mL (≈ 4.61 µM)	0.5 µg/mL (≈ 1.15 µM)	57 nM				
O=C1COc2ccc(N3CC(CCNCC4Cc5ccccc5C4)OC3=O)nc2N1 (stereo not given)	Active	1 µg/mL (≈ 2.45 µM)	8 µg/mL (≈ 19.6 µM)	8 µg/mL (≈ 19.6 µM)	2 µg/mL (≈ 4.9 µM)	180 nM				
O=C1COc2ccc(N3CC(CCNCC4Cc5cccc(F)c5C4)OC3=O)nc2N1 (stereo not given)	Active	0.5 µg/mL (≈ 1.17 µM)	4 µg/mL (≈ 9.38 µM)	4 µg/mL (≈ 9.38 µM)	0.5 µg/mL (≈ 1.17 µM)	100 nM				
O=C1COc2ccc(N3CC(CCCNC4Cc5cccc(F)c5C4)OC3=O)nc2N1 (stereo not given)	Active	0.5 µg/mL (≈ 1.17 µM)	4 µg/mL (≈ 9.38 µM)	4 µg/mL (≈ 9.38 µM)	1 µg/mL (≈ 2.34 µM)	120 nM				
O=C1COc2ccc(N3CC(CNC4Cc5cccc(Cl)c5C4)OC3=O)nc2N1 (stereo not given)	Active	8 µg/mL (≈ 19.3 µM)	> 64 µg/mL	> 64 µg/mL	4 µg/mL (≈ 9.64 µM)	580 nM				
O=C1COc2ccc(N3CC(CCCNC4Cc5cccc(Cl)c5C4)OC3=O)nc2N1 (stereo not given)	Active	0.25 µg/mL (≈ 0.564 µM)	2 µg/mL (≈ 4.52 µM)	2 µg/mL (≈ 4.52 µM)	0.5 µg/mL (≈ 1.13 µM)	72 nM				
O=C1COc2ccc(N3CC(CCNCCC4Cc5cccc(Cl)c5C4)OC3=O)nc2N1 (stereo not given)	Active	0.5 µg/mL (≈ 1.09 µM)	4 µg/mL (≈ 8.75 µM)	8 µg/mL (≈ 17.5 µM)	1 µg/mL (≈ 2.19 µM)	120 nM				
O=C1COc2ccc(N3CC(CCCNC4CCc5c(Cl)cccc54)OC3=O)nc2N1 (stereo not given)	Active	2 µg/mL (≈ 4.52 µM)	8 µg/mL (≈ 18.1 µM)	16 µg/mL (≈ 36.1 µM)	8 µg/mL (≈ 18.1 µM)	190 nM				
O=C1COc2ccc(N3CC(CCCNC4Cc5ccc(Cl)cc5C4)OC3=O)nc2N1 (stereo not given)	Active	2 µg/mL (≈ 4.52 µM)	16 µg/mL (≈ 36.1 µM)	8 µg/mL (≈ 18.1 µM)	4 µg/mL (≈ 9.03 µM)	250 nM				
O=C1COc2ccc(N3CC(CCCNC4Cc5ccc(F)cc5C4)OC3=O)nc2N1 (stereo not given)	Active	1 µg/mL (≈ 2.34 µM)	16 µg/mL (≈ 37.5 µM)	8 µg/mL (≈ 18.8 µM)	4 µg/mL (≈ 9.38 µM)	160 nM				
